Test results: ChEMBL document CHEMBL1149761, “New triazole and triazolothiadiazine derivatives as possible antimicrobial agents” (2008)
Converted amounts (≈) assume the structure as drawn.

Legend:
Bacillus cereus = assay: Antibacterial activity against Bacillus cereus NRRL B-3711 by microdilution broth susceptibility assay; type: functional
Nakaseomyces glabratus = assay: Antifungal activity against Candida glabrata isolate by broth dilution antifungal susceptibility test; type: functional
Outline: (§1)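 Clinical Candida isolates obtained from Osmangazi University, Faculty of Medicine. Tested by the microbroth dilution method alongside bacterial strains.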

Escherichia coli = assay: Antibacterial activity against Escherichia coli NRRL B-3704 by microdilution broth susceptibility assay; type: functional
Candida albicans = assay: Antifungal activity against Candida albicans isolate by broth dilution antifungal susceptibility test; type: functional; outline: as §1
Salmonella typhimurium = assay: Antibacterial activity against Salmonella Typhimurium NRRL B-4420 by microdilution broth susceptibility assay; type: functional, Salmonella enterica subsp. enterica serovar Typhimurium; conditions: Salmonella enterica
Proteus vulgaris = assay: Antibacterial activity against Proteus vulgaris NRRL B-123 by microdilution broth susceptibility assay; type: functional
Staphylococcus aureus = assay: Antibacterial activity against Staphylococcus aureus NRRL B-767 by microdilution broth susceptibility assay; type: functional
Micrococcus luteus = assay: Antibacterial activity against Micrococcus luteus NRLL B-4375 by microdilution broth susceptibility assay; type: functional

| Structure (SMILES) | MIC (Bacillus cereus) [µg/mL] | MIC (Nakaseomyces glabratus) [µg/mL] | MIC (Escherichia coli) [µg/mL] | MIC (Candida albicans) [µg/mL] | MIC (Salmonella typhimurium) [µg/mL] | MIC (Proteus vulgaris) [µg/mL] | MIC (Staphylococcus aureus) [µg/mL] | MIC (Micrococcus luteus) [µg/mL] |
| --- | --- | --- | --- | --- | --- | --- | --- | --- |
| Clc1ccc(C2=Nn3c(Cc4c[nH]c5ccccc45)nnc3SC2)cc1 | 125 (≈ 329 µM) | 250 (≈ 658 µM) | 125 (≈ 329 µM) | 125 (≈ 329 µM) | 125 (≈ 329 µM) | 250 (≈ 658 µM) | 125 (≈ 329 µM) | 62.5 (≈ 165 µM) |
| Cc1ccc(/C=N/n2c(Cc3c[nH]c4ccccc34)n[nH]c2=S)cc1 | 125 (≈ 360 µM) | 125 (≈ 360 µM) | 250 (≈ 720 µM) | 250 (≈ 720 µM) | 125 (≈ 360 µM) | 62.5 (≈ 180 µM) | 125 (≈ 360 µM) | 62.5 (≈ 180 µM) |
| O=C(N[C@H](CO)[C@H](O)c1ccc([N+](=O)[O-])cc1)C(Cl)Cl [CHLORAMPHENICOL] | 125 (≈ 387 µM) | – | 62.5 (≈ 193 µM) | – | 0.97 (≈ 3 µM) | 0.97 (≈ 3 µM) | 62.5 (≈ 193 µM) | 1.95 (≈ 6.03 µM) |
| CN(C)c1ccc(C2=Nn3c(Cc4c[nH]c5ccccc45)nnc3SC2)cc1 | 125 (≈ 322 µM) | 250 (≈ 644 µM) | 125 (≈ 322 µM) | 125 (≈ 322 µM) | 12.5 (≈ 32.2 µM) | 125 (≈ 322 µM) | 250 (≈ 644 µM) | 62.5 (≈ 161 µM) |
| CC(=O)N1CCN(c2ccc(OCC3COC(Cn4ccnc4)(c4ccc(Cl)cc4Cl)O3)cc2)CC1 (stereo not drawn) [KETOCONAZOLE] | – | 62.5 (≈ 118 µM) | – | 62.5 (≈ 118 µM) | – | – | – | – |
| O=[N+]([O-])c1ccc(/C=N/n2c(Cc3c[nH]c4ccccc34)n[nH]c2=S)cc1 | 250 (≈ 661 µM) | 125 (≈ 330 µM) | 125 (≈ 330 µM) | 125 (≈ 330 µM) | 125 (≈ 330 µM) | 125 (≈ 330 µM) | 250 (≈ 661 µM) | 125 (≈ 330 µM) |
| Cc1ccc(C2=Nn3c(Cc4c[nH]c5ccccc45)nnc3SC2)cc1 | 250 (≈ 695 µM) | 62.5 (≈ 174 µM) | 125 (≈ 348 µM) | 250 (≈ 695 µM) | 62.5 (≈ 174 µM) | 125 (≈ 348 µM) | 125 (≈ 348 µM) | 62.5 (≈ 174 µM) |
| S=c1[nH]nc(Cc2c[nH]c3ccccc23)n1/N=C/c1ccc(Cl)cc1 | 250 (≈ 680 µM) | 250 (≈ 680 µM) | 125 (≈ 340 µM) | 125 (≈ 340 µM) | 62.5 (≈ 170 µM) | 125 (≈ 340 µM) | 125 (≈ 340 µM) | 62.5 (≈ 170 µM) |
| O=[N+]([O-])c1ccc(C2=Nn3c(Cc4c[nH]c5ccccc45)nnc3SC2)cc1 | 250 (≈ 640 µM) | 125 (≈ 320 µM) | 125 (≈ 320 µM) | 125 (≈ 320 µM) | 250 (≈ 640 µM) | 125 (≈ 320 µM) | 125 (≈ 320 µM) | 125 (≈ 320 µM) |
| CN(C)c1ccc(/C=N/n2c(Cc3c[nH]c4ccccc34)n[nH]c2=S)cc1 | 125 (≈ 332 µM) | 250 (≈ 664 µM) | 125 (≈ 332 µM) | 250 (≈ 664 µM) | 62.5 (≈ 166 µM) | 125 (≈ 332 µM) | 250 (≈ 664 µM) | 125 (≈ 332 µM) |
| c1ccc(C2=Nn3c(Cc4c[nH]c5ccccc45)nnc3SC2)cc1 | 125 (≈ 362 µM) | 125 (≈ 362 µM) | 250 (≈ 724 µM) | 125 (≈ 362 µM) | 62.5 (≈ 181 µM) | 62.5 (≈ 181 µM) | 62.5 (≈ 181 µM) | 62.5 (≈ 181 µM) |
| S=c1[nH]nc(Cc2c[nH]c3ccccc23)n1/N=C/c1ccccc1 | 250 (≈ 750 µM) | 125 (≈ 375 µM) | 125 (≈ 375 µM) | 125 (≈ 375 µM) | 62.5 (≈ 187 µM) | 62.5 (≈ 187 µM) | 125 (≈ 375 µM) | 250 (≈ 750 µM) |
